Experimental data taken from ChEMBL document CHEMBL1165965, “Synthesis and structure-activity relationships of 1,2,3,4-tetrahydropyrido[2,3-b]pyrazines as potent and selective inhibitors of the anaplastic lymphoma kinase” (Bioorg Med Chem, 2010).

What was measured:
[1] = biological target: T1, Serine/threonine-protein kinase Nek2 (Homo sapiens) (UniProt P51955); test: Inhibition of NEK2 at 1 uM
T1 sequence (whole entry): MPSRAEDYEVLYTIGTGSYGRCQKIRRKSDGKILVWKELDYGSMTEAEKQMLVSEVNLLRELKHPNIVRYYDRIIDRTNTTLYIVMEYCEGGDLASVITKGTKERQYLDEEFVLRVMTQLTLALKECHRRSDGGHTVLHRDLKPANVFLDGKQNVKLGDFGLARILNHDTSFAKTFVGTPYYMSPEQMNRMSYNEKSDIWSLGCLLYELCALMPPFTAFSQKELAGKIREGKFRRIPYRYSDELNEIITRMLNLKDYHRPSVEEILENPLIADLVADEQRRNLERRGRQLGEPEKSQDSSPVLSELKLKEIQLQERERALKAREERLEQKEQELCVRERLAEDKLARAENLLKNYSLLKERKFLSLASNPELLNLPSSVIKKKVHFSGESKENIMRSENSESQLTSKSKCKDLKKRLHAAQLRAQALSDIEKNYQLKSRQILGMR

[2] = biological target: Interferon-induced, double-stranded RNA-activated protein kinase (Homo sapiens) (UniProt P19525); test: Inhibition of PRKR at 1 uM
[3] = biological target: Ribosomal protein S6 kinase alpha-4 (Homo sapiens) (UniProt O75676); test: Inhibition of RPS6KA4 N-terminal domain1 at 1 uM
[4] = biological target: TRAF2 and NCK-interacting protein kinase (Homo sapiens) (UniProt Q9UKE5); test: Inhibition of TNIK at 1 uM
Method in brief: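 Single-concentration screen on the Ambit KINOMEscan platform, run against a panel of 250–400 kinases. Per-kinase inhibition was also summarized as S(90), the fraction of kinases inhibited by more than 90%.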

[5] = biological target: Dual specificity protein kinase CLK3 (Homo sapiens) (UniProt P49761); test: Inhibition of CLK3 at 1 uM
Method in brief: (§1)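 Single-concentration screen using Ambit Bioscience KINOMEscan technology across a panel of 250–400 kinases. Per-kinase inhibition from this screen was summarized as S(90), the fraction of kinases inhibited by more than 90%.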

[6] = biological target: Casein kinase II subunit alpha' (Homo sapiens) (UniProt P19784); test: Inhibition of CSNK2A2 at 1 uM; method in brief: as §1
[7] = biological target: T2, Ephrin type-B receptor 2 (Homo sapiens) (UniProt P29323); test: Inhibition of EPHB2 at 1 uM; method in brief: as §1
T2 sequence (whole entry): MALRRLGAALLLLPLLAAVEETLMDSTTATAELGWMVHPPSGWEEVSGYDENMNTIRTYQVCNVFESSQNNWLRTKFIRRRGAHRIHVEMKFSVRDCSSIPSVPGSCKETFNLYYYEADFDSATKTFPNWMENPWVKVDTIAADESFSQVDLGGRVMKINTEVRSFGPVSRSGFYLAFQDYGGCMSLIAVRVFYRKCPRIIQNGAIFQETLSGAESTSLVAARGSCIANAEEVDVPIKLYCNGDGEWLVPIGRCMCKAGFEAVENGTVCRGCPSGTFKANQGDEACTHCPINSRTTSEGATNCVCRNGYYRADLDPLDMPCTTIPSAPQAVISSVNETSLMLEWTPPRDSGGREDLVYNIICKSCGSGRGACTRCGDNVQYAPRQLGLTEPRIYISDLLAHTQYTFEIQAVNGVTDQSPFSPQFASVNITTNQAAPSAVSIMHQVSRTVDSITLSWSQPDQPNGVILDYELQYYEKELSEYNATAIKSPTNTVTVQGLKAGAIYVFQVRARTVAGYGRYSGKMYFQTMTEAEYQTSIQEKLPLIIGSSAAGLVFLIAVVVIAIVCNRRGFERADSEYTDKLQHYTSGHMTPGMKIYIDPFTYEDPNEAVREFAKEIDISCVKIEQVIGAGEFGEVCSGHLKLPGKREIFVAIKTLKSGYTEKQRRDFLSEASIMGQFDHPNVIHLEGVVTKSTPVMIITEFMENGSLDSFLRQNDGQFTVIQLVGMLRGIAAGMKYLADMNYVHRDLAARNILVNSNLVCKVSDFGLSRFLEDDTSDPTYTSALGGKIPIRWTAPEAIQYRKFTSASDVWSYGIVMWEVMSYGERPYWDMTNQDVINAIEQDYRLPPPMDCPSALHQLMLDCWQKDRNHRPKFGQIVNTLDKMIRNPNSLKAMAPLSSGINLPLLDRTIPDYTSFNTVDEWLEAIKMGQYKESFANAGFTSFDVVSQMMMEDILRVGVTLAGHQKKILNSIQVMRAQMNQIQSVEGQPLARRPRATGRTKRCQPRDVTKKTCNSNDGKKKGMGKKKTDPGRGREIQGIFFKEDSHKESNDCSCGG

[8] = biological target: T3, Ephrin type-B receptor 3 (Homo sapiens) (UniProt P54753); test: Inhibition of EPHB3 at 1 uM; method in brief: as §1
T3 sequence (whole entry): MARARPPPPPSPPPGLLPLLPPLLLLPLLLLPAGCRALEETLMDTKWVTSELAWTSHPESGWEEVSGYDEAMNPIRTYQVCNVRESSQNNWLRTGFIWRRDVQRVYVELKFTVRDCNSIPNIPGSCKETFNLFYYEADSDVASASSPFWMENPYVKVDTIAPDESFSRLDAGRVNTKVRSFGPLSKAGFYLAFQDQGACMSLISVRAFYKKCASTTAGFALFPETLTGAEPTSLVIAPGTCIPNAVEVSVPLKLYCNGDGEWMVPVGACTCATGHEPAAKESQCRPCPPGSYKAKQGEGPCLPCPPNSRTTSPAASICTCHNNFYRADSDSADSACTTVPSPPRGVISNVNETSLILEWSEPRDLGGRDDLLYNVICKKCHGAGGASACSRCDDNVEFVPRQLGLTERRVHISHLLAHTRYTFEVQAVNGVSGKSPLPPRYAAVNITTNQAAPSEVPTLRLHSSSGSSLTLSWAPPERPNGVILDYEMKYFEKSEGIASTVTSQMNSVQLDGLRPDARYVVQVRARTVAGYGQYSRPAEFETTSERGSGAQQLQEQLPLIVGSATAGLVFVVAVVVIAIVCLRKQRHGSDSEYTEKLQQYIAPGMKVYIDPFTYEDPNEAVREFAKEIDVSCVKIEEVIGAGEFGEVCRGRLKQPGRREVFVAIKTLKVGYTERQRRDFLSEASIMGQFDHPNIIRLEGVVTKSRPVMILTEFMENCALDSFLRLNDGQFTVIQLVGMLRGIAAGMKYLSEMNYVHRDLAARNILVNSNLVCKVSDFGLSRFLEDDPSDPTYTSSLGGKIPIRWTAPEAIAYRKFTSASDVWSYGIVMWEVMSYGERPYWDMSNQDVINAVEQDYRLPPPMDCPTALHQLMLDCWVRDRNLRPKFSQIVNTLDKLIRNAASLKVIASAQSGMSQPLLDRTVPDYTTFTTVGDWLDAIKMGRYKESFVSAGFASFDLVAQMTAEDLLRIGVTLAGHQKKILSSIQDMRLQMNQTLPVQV

Dual specificity protein kinase CLK3 (Homo sapiens), sequence (P49761 whole entry, looked up): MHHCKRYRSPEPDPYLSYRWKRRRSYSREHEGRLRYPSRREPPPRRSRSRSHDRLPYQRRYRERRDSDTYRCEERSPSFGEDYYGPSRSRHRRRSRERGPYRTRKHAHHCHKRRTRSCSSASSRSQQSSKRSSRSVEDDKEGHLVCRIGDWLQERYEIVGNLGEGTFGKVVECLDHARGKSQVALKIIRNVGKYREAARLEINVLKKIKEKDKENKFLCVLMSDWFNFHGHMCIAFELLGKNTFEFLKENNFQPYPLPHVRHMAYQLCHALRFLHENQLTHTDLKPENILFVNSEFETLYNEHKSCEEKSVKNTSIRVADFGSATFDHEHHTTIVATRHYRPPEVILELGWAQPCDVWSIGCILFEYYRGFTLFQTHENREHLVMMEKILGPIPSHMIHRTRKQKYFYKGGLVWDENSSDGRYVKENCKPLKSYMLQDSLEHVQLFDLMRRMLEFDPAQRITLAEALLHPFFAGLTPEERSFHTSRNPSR
Casein kinase II subunit alpha' (Homo sapiens), sequence (P19784 whole entry, looked up): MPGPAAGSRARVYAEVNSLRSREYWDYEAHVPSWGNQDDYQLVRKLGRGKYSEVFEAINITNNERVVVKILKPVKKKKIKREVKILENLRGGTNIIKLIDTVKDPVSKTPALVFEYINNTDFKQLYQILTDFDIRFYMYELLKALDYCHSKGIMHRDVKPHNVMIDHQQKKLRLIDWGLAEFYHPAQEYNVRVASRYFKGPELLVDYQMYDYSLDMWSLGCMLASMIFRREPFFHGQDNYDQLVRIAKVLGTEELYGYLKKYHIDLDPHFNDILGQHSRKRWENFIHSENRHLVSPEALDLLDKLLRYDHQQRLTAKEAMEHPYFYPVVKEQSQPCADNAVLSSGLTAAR
Interferon-induced, double-stranded RNA-activated protein kinase (Homo sapiens), sequence (P19525 whole entry, the tested form may be a part): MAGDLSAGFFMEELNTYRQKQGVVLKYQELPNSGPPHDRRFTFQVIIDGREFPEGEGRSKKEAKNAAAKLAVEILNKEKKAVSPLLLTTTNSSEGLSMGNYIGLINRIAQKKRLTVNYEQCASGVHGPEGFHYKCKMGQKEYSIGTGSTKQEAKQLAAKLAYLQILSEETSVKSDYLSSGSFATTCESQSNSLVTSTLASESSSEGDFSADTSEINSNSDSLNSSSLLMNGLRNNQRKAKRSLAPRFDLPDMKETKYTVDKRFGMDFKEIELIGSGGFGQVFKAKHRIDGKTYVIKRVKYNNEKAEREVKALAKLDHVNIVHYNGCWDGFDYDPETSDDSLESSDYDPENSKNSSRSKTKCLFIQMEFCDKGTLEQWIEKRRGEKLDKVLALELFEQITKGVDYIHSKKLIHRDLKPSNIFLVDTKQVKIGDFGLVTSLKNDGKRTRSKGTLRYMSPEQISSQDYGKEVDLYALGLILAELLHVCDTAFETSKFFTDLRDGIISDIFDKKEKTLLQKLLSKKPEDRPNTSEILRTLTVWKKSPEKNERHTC
Ribosomal protein S6 kinase alpha-4 (Homo sapiens), sequence (O75676 whole entry, looked up, the tested form may be a part): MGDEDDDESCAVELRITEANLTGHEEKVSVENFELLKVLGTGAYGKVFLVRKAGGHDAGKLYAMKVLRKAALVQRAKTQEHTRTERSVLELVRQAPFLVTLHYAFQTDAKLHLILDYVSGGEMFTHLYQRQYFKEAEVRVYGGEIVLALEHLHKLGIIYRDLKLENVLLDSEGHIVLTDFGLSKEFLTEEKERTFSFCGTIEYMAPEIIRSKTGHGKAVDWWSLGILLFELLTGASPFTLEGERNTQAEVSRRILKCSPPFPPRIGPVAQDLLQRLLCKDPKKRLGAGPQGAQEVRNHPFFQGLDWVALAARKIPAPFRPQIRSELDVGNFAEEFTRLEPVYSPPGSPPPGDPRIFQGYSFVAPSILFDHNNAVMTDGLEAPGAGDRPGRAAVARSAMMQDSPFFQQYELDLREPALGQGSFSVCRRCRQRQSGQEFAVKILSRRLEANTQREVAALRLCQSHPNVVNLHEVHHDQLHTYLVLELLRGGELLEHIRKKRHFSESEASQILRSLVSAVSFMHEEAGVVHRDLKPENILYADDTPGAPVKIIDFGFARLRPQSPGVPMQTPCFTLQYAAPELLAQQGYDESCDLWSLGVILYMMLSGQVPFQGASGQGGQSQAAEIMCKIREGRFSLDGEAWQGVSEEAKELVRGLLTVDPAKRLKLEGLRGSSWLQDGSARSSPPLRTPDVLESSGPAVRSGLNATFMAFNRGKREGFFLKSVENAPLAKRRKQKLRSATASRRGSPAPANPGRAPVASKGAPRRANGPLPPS
TRAF2 and NCK-interacting protein kinase (Homo sapiens), sequence (Q9UKE5 whole entry, looked up): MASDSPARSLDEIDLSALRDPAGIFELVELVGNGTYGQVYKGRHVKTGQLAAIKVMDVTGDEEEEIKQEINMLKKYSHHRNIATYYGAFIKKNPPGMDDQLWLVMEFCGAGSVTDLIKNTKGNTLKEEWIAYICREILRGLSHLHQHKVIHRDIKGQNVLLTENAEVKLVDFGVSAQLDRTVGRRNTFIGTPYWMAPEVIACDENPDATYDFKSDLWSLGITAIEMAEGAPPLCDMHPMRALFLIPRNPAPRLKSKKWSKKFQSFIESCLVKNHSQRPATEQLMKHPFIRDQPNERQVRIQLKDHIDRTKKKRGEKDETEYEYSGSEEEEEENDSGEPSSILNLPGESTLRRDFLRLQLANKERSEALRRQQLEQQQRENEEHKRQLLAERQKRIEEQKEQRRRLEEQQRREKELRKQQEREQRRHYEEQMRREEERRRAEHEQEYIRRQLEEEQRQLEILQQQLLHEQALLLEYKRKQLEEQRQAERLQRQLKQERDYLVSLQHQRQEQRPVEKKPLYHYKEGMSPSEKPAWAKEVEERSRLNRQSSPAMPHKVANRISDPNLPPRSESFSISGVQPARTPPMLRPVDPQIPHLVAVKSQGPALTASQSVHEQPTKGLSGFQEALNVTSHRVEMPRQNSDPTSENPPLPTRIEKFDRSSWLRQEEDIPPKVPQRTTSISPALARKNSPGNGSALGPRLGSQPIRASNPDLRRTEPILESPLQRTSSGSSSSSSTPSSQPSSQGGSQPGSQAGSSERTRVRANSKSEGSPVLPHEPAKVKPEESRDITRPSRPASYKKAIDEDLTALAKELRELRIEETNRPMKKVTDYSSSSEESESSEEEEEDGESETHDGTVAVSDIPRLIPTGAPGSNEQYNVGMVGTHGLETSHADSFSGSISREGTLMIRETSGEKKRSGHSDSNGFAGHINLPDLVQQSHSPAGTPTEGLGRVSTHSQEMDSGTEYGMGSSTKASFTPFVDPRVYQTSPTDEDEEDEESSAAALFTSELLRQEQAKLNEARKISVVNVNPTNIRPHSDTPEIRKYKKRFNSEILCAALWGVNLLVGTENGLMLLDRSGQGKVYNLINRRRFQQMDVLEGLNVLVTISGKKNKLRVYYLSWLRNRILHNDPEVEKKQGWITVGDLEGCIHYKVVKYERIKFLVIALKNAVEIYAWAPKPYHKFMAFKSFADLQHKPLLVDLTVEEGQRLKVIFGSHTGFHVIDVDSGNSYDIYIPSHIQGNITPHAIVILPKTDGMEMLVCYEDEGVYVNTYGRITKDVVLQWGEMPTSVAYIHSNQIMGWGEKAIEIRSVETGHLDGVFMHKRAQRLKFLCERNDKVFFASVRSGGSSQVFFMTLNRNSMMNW

SMILES	inhibition [1] [%]	inhibition [2] [%]	inhibition [3] [%]	inhibition [4] [%]	inhibition [5] [%]	inhibition [6] [%]	inhibition [7] [%]	inhibition [8] [%]
CN1CCN(c2ccc(-c3cnc4c(c3)N(Cc3cc(Cl)ccc3C(F)(F)F)CCN4)cn2)CC1	< 50	< 50	< 50	< 50	< 50	< 50	< 50	< 50
O=C(O)c1ccc(-c2cnc3c(c2)N(Cc2cc(Cl)ccc2C(F)(F)F)CCN3)cc1	< 50	< 50	< 50	< 50	< 50	< 50	< 50	< 50
O=C(c1ccc(-c2cnc3c(c2)N(Cc2cc(Cl)ccc2C(F)(F)F)CCN3)cc1)N1CCC(N2CCCC2)CC1	< 50	< 50	< 50	< 50	< 50	< 50	< 50	< 50
COC1CCN(C(=O)c2ccc(-c3cnc4c(c3)N(Cc3cc(Cl)ccc3C(F)(F)F)CCN4)cc2)CC1	< 50	< 50	< 50	< 50	< 50	< 50	< 50	< 50
CC(=O)N1CCN(c2cc(-c3cnc4c(c3)N(Cc3cc(Cl)ccc3C(F)(F)F)CCN4)ccn2)CC1	< 50	< 50	< 50	< 50	< 50	< 50	< 50	< 50
CN1CCN(c2ccc(-c3cnc4c(c3)N(Cc3cc(F)ccc3F)CCN4)cn2)CC1	< 50	< 50	< 50	< 50	< 50	< 50	< 50	< 50
O=C(c1ccc(-c2cnc3c(c2)N(Cc2cc(Cl)ccc2C(F)(F)F)CCN3)cc1)N1CCCCC1	< 50	< 50	< 50	< 50	< 50	< 50	< 50	< 50

Continued, values first:

inhibition [1] [%]	inhibition [2] [%]	inhibition [3] [%]	inhibition [4] [%]	inhibition [5] [%]	inhibition [6] [%]	inhibition [7] [%]	inhibition [8] [%]	SMILES
< 50	< 50	< 50	< 50	< 50	< 50	< 50	< 50	FC(F)(F)c1ccc(Cl)cc1CN1CCNc2ncc(-c3ccnc(N4CCNCC4)c3)cc21
< 50	< 50	< 50	82	< 50	< 50	< 50	< 50	CN1CCN(c2ccc(-c3cnc4c(c3)N(Cc3c(F)ccc(F)c3Cl)CCN4)cn2)CC1
< 50	< 50	< 50	< 50	< 50	< 50	< 50	< 50	CN1CCN(c2ccc(-c3cnc4c(c3)N(Cc3cc(Cl)ccc3Cl)CCN4)cn2)CC1
